{"data": "Measurements from different studies", "target": "STE20/SPS1-related proline-alanine-rich protein kinase (STK39, Homo sapiens, UniProt Q9UEW8)"}
{"Compound": "O=C(Nc1cnn(-c2csc(C(=O)NC3COC3)c2)c1)Nc1ccccc1Cl", "effect on": "enzyme activity", "mode": "inhibitor", "tested at": "5 µM", "quantity": "remaining activity", "result": "87.5%"}
{"Compound": "COc1cc2c(N3CCN(C(=O)Nc4ccc(OC(C)C)cc4)CC3)ncnc2cc1OCCCN1CCCCC1", "effect on": "cell-free assay", "tested at": "0.5 µM", "quantity": "remaining signal", "result": "93.2%"}
{"Compound": "CNC(=O)Nc1ccc2c(c1)[C@@]1(CC2)OC(=O)N(CC(=O)N(Cc2ccc(F)cc2)[C@@H](C)C(F)(F)F)C1=O", "effect on": "cell-free assay", "technique": "competition with immobilised ligand", "tested at": "1 µM", "quantity": "remaining binding", "result": "100%"}
{"Compound": "CC(C)(O)[C@H]1CC[C@H](Nc2ccc3ncc(-c4cccc(C(F)(F)F)c4)n3n2)CC1", "effect on": "enzyme activity", "mode": "inhibitor", "tested at": "1 µM", "quantity": "remaining activity", "result": "112%"}
{"Compound": "Cc1sc(C(=O)NC2COC2)cc1-n1cc(NC(=O)Nc2c(F)cccc2Cl)cn1", "effect on": "enzyme activity", "mode": "inhibitor", "tested at": "10 µM", "quantity": "remaining activity", "result": "64.5%"}
{"Compound": "CC(C)(C)c1nc(-c2cccc(NS(=O)(=O)c3c(F)cccc3F)c2F)c(-c2ccnc(N)n2)s1", "effect on": "enzyme activity", "mode": "inhibitor", "technique": "radiometric", "tested at": "1 µM", "quantity": "remaining activity", "result": "81%"}
{"Compound": "O=c1nc(-c2ccccn2)sc2ccccc12", "effect on": "binding", "technique": "competition with immobilised ligand", "tested at": "1 µM", "quantity": "remaining binding", "result": "100%"}
{"Compound": "Cn1cnc(Br)c1C1=CN(c2ncnc3[nH]cnc23)CCS1", "effect on": "enzyme activity", "mode": "inhibitor", "technique": "radiometric", "tested at": "50 nM", "quantity": "inhibition", "result": "65.5%"}
{"Compound": "COc1ccc(COc2ccc(Cc3cnc(N)nc3N)cc2OC)cc1", "effect on": "cell-free assay", "tested at": "0.5 µM", "quantity": "remaining signal", "result": "87.6%"}
{"Compound": "CCC(=O)N[C@@H]1CC[C@H](C(=O)N(C)c2ccc(-c3nc4ccccc4o3)cc2)C1", "effect on": "cell-free assay", "technique": "competition with immobilised ligand", "tested at": "1 µM", "quantity": "remaining binding", "result": "73%"}
{"Compound": "Cc1ccc(NC(=O)c2ccc(CN3CCN(C)CC3)cc2)cc1Nc1nc(-c2cccnc2)cs1", "effect on": "cell-free assay", "tested at": "0.5 µM", "quantity": "remaining signal", "result": "94%"}
{"Compound": "Cc1c(NC(=O)c2cc(C(N)=O)nc3cc(F)ccc23)c(C(F)(F)F)nn1Cc1ccc(C(C)(C)C)cc1", "effect on": "cell-free assay", "technique": "competition with immobilised ligand", "tested at": "1 µM", "quantity": "remaining binding", "result": "100%"}
